What was measured:
[1] = tested on: Human immunodeficiency virus 1; experiment: Antiviral activity against HIV1 LAI in human MT2 cells assessed as inhibition of p24 antigen production by ELISA; type: functional, organism-based; details: Human immunodeficiency virus 1, LAI
In short: (§1)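 MT-2 cells in RPMI 1640 with 10% FBS and 10 mM HEPES, infected with HIV-1 LAI at MOI 0.001 TCID50/cell. Incubated with threefold serial dilutions, three wells per dilution. EC50 taken as the concentration inhibiting p24 antigen production by 50%.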

[2] = tested on: Human immunodeficiency virus 1; experiment: Antiviral activity against HIV1 in human MT2 cells; type: functional, organism-based; in short: as §1
[3] = AUC (0 to 24 hrs) in Sprague-Dawley rat at 10 mg/kg, po administered daily for 7 days measured on day 7; type: ADME, organism-based; parameters: time < 24 hr, dose 10 mg/kg, route oral; details: plasma
In short: (§2)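 Oral once daily for 7 days, vehicle or 10, 30 or 100 mg/kg/day, Sprague-Dawley rats 8-12 weeks old, not fasted. Plasma sampled 0.5, 1, 2, 4, 12, 24 h after dosing on days 1 and 7 (1 rat/sex/time point). CMX157 and tenofovir measured by HPLC-MS/MS, LOQ 1 ng/ml (values below set to zero). Noncompartmental analysis; Cmax/Tmax by direct observation, AUC by linear-log trapezoidal rule.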

[4] = Tmax in Sprague-Dawley rat at 30 mg/kg, po administered daily for 7 days measured on day 7; type: ADME, organism-based; parameters: dose 30 mg/kg, route oral; details: in vivo
In short: (§3)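 Sprague-Dawley rats, 8–12 weeks old, dosed orally once daily for 7 days and not fasted. Blood taken at 0.5, 1, 2, 4, 12 and 24 h after dosing on days 1 and 7, one rat/sex/time point. Plasma deproteinized, analyte separated by mixed-mode HPLC and quantified by MS/MS, LOQ 1 ng/ml, values below LOQ set to zero. Noncompartmental analysis: Tmax read from plotted data, AUC by linear-log trapezoidal rule.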

[5] = AUC (0 to 24 hrs) in Sprague-Dawley rat at 100 mg/kg, po administered daily for 7 days measured on day 7; type: ADME, organism-based; parameters: time < 24 hr, dose 100 mg/kg, route oral; details: plasma; in short: as §2
[6] = Cytotoxicity against human PBMC by XTT assay; type: cell-based
In short: (§4)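 Fresh human PBMCs, seronegative for HIV and HBV, infected with HIV-1 clade B HT/92/599. Antiviral read-out by reverse transcriptase reduction; cytotoxicity by XTT staining. EC50, CC50 and CC50/EC50 taken from data plots, given as mean ± standard deviation of triplicate determinations.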

[7] = Tmax in Sprague-Dawley rat at 10 mg/kg, po administered daily for 7 days measured on day 7; type: ADME, organism-based; parameters: dose 10 mg/kg, route oral; details: in vivo; in short: as §3
[8] = tested on: Rattus norvegicus; experiment: Toxicity in Sprague-Dawley rat assessed as hematological changes at 10 to 100 mg/kg, po administered daily for 7 days; type: organism-based; parameters: dose 10-100 mg/kg, route oral; details: in vivo, 168 h
In short: (§5)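 Sprague-Dawley rats (3/sex/group), 8–12 weeks old, given vehicle or 10, 30 or 100 mg/kg/day orally once daily for 7 days. Serum biochemistry, hematology and urinalysis done at day 7. At necropsy, control and high-dose rats examined grossly, organs weighed, and all tissues processed for histopathology.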

[9] = tested on: Rattus norvegicus; experiment: Toxicity in Sprague-Dawley rat assessed as change in food consumption at 10 to 100 mg/kg, po administered daily for 7 days; type: organism-based; parameters: dose 10-100 mg/kg, route oral; details: in vivo, 168 h
In short: (§6)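 Sprague-Dawley rats (3/sex/group), 8–12 weeks old, given vehicle or 10, 30 or 100 mg/kg/day orally once daily for 7 days. Mortality, morbidity, clinical observations, body weight and food consumption recorded daily.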

[10] = tested on: Rattus norvegicus; experiment: Toxicity in Sprague-Dawley rat assessed as change in organ weight at 10 to 100 mg/kg, po administered daily for 7 days; type: organism-based; parameters: dose 10-100 mg/kg, route oral; details: in vivo, 168 h; in short: as §5
[11] = tested on: Rattus norvegicus; experiment: Toxicity in Sprague-Dawley rat assessed as ophthalmological changes at 10 to 100 mg/kg, po administered daily for 7 days; type: organism-based; parameters: dose 10-100 mg/kg, route oral; details: in vivo, 168 h
[12] = Selectivity index, ratio of CC50 for human PBMC to EC50 for HIV1 clade B HT/92/599 isolate; in short: as §4
[13] = tested on: Rattus norvegicus; experiment: Toxicity in Sprague-Dawley rat assessed as change in clinical chemistry parameters at 10 to 100 mg/kg, po administered daily for 7 days; type: organism-based; parameters: dose 10-100 mg/kg, route oral; details: in vivo, 168 h; in short: as §5
[14] = tested on: HepG2; experiment: Cytotoxicity against human HepG2 cells by MTS assay; type: cell-based; details: Homo sapiens, HepG2
In short: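 Exponentially growing HepG2 cells (parent hepatoma line); cytostatic effect measured by MTS method.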

[15] = tested on: Rattus norvegicus; experiment: Toxicity in Sprague-Dawley rat assessed as change in coagulation parameters at 10 to 100 mg/kg, po administered daily for 7 days; type: organism-based; parameters: dose 10-100 mg/kg, route oral; details: in vivo, 168 h
[16] = Elimination half life in Sprague-Dawley rat at 100 mg/kg, po administered daily for 7 days measured on day 7; type: ADME, organism-based; parameters: dose 100 mg/kg, route oral; details: in vivo, read-out: beta t1/2 (converted); in short: as §2
[17] = Elimination half life in Sprague-Dawley rat at 100 mg/kg, po administered daily for 7 days measured on day 1; type: ADME, organism-based; parameters: dose 100 mg/kg, route oral; details: in vivo, read-out: beta t1/2 (converted); in short: as §2
[18] = Selectivity index, ratio of CC50 for human MT2 cells to EC50 for HIV1 LAI; type: toxicity, cell-based; details: read-out: Ratio CC50/EC50
[19] = tested on: Rattus norvegicus; experiment: Toxicity in Sprague-Dawley rat assessed as microscopic lesions at 10 to 100 mg/kg, po administered daily for 7 days; type: organism-based; parameters: dose 10-100 mg/kg, route oral; details: in vivo, 168 h; in short: as §5
[20] = Selectivity index, ratio of CC50 for human HepG2(2.2.15) cells to EC50 for HBV
[21] = AUC (0 to 24 hrs) in Sprague-Dawley rat at 30 mg/kg, po administered daily for 7 days measured on day 7; type: ADME, organism-based; parameters: time < 24 hr, dose 30 mg/kg, route oral; details: plasma; in short: as §2
[22] = Tmax in Sprague-Dawley rat at 10 mg/kg, po administered daily for 7 days measured on day 1; type: ADME, organism-based; parameters: dose 10 mg/kg, route oral; details: in vivo; in short: as §3
[23] = tested on: Rattus norvegicus; experiment: Toxicity in Sprague-Dawley rat assessed as change in gross necroscopy at 10 to 100 mg/kg, po administered daily for 7 days; type: organism-based; parameters: dose 10-100 mg/kg, route oral; details: in vivo, 168 h; in short: as §5
[24] = tested on: Rattus norvegicus; experiment: Toxicity in Sprague-Dawley rat assessed as change in body weight at 10 to 100 mg/kg, po administered daily for 7 days; type: organism-based; parameters: dose 10-100 mg/kg, route oral; details: in vivo, 168 h; in short: as §6
[25] = Cytotoxicity against human HepG2(2.2.15) cells after 24 hrs by neutral red uptake assay; type: cell-based; details: Homo sapiens, HepG2 2.2.15, 24 h
In short: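 Confluent 2.2.15 cells given nine daily treatments. Neutral red uptake read by absorbance of internalized dye 24 h after the last treatment, three cultures per concentration.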

[26] = AUC (0 to 24 hrs) in Sprague-Dawley rat at 100 mg/kg, po administered daily for 7 days measured on day 1; type: ADME, organism-based; parameters: time < 24 hr, dose 100 mg/kg, route oral; details: plasma; in short: as §3
[27] = Tmax in Sprague-Dawley rat at 100 mg/kg, po administered daily for 7 days measured on day 7; type: ADME, organism-based; parameters: dose 100 mg/kg, route oral; details: in vivo; in short: as §3
[28] = AUC (0 to 24 hrs) in Sprague-Dawley rat at 30 mg/kg, po administered daily for 7 days measured on day 1; type: ADME, organism-based; parameters: time < 24 hr, dose 30 mg/kg, route oral; details: plasma; in short: as §3
[29] = Tmax in Sprague-Dawley rat at 30 mg/kg, po administered daily for 7 days measured on day 1; type: ADME, organism-based; parameters: dose 30 mg/kg, route oral; details: in vivo; in short: as §3
[30] = tested on: Hepatitis B virus; experiment: Antiviral activity against HBV in human HepG2(2.2.15) cells assessed as viral DNA levels treated for 9 days measured after 24 hrs; type: functional, organism-based
In short: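 Confluent 2.2.15 cells in RPMI 1640 with 2% FBS, given nine consecutive daily doses with daily medium change (six cultures per concentration on two replicate plates). HBV DNA quantified by blot hybridization 24 h after the last treatment.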

[31] = Tmax in Sprague-Dawley rat at 100 mg/kg, po administered daily for 7 days measured on day 1; type: ADME, organism-based; parameters: dose 100 mg/kg, route oral; details: in vivo; in short: as §3
[32] = AUC (0 to 24 hrs) in Sprague-Dawley rat at 10 mg/kg, po administered daily for 7 days measured on day 1; type: ADME, organism-based; parameters: time < 24 hr, dose 10 mg/kg, route oral; details: plasma; in short: as §3
[33] = Cytotoxicity against human MT2 cells; type: cell-based
In short: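 MT-2 cells in RPMI 1640 with 10% FBS and 10 mM HEPES, exposed to threefold serial drug dilutions. CC50 calculated from cell counts and viability.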

[34] = tested on: Human immunodeficiency virus 1; experiment: Antiviral activity against HIV1 clade B HT/92/599 isolate in human PBMC assessed as reduction in reverse transcriptase; type: functional, organism-based; details: Human immunodeficiency virus 1, clade B; in short: as §4
[35] = tested on: Rattus norvegicus; experiment: Toxicity in Sprague-Dawley rat assessed as mortality at 10 to 100 mg/kg, po administered daily for 7 days; type: organism-based; parameters: dose 10-100 mg/kg, route oral; details: in vivo, 168 h; in short: as §6
[36] = tested on: Rattus norvegicus; experiment: Toxicity in Sprague-Dawley rat assessed as change in erythrocyte morphology at 10 to 100 mg/kg, po administered daily for 7 days; type: organism-based; parameters: dose 10-100 mg/kg, route oral; details: in vivo, 168 h
[37] = tested on: Hepatitis B virus; experiment: Antiviral activity against HBV in human HepAD38 cells assessed as intracellular viral DNA levels treated for 3 days measured on day 6 […] by RT-PCR; type: functional, organism-based
In short: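 HepAD38 cells seeded at 5 x 10^5/well, grown 2-3 days with 0.3 µg/ml tetracycline, then induced by PBS wash and tetracycline/G418-free medium with or without compound at 37°C, 5% CO2. Medium changed after 3 days. Intracellular HBV DNA measured on day 6 postinduction by TaqMan real-time PCR against a plasmid standard curve, given as % of mock.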

[38] = tested on: Rattus norvegicus; experiment: Toxicity in Sprague-Dawley rat assessed as change in urinalysis parameters at 10 to 100 mg/kg, po administered daily for 7 days; type: organism-based; parameters: dose 10-100 mg/kg, route oral; details: in vivo, 168 h; in short: as §5
[39] = Selectivity index, ratio of CC50 for human HepG2 cells to EC50 for HBV

## CCCCCCCCCCCCCCCCOCCCOP(=O)(O)CO[C@H](CO)Cn1cnc2c(N)ncnc21
[1]
  EC50: 7 nM

## CCCCCCCCCCCCCCCCOCCCOP(=O)(O)COCCn1cnc2c(N)nc(N)nc21
[2]
  EC50: 0.02 nM

## CCCCCCCCCCCCCCCCOCCCOP(=O)(O)COCCn1cnc2c(NC3CC3)nc(N)nc21
[2]
  EC50: 0.02 nM

## CCCCCCCCCCCCCCCCOCCCOP(=O)(O)CO[C@H](C)Cn1cnc2c(N)ncnc21 [TENOFOVIR EXALIDEX]
[3]
  AUC at 24 h: 435 ng·h/mL
[4]
  Tmax: 1 h
[5]
  AUC at 24 h: 8410 ng·h/mL
[6]
  CC50: 144000 nM
[7]
  Tmax: 0.5 h
[8]
  Activity: Non-toxic
[9]
  Activity: Non-toxic
[10]
  Activity: Non-toxic
[11]
  Activity: Non-toxic
[12]
  Ratio CC50/EC50: 12000
[13]
  Activity: Non-toxic
[1]
  EC50: < 0.01 nM
[14]
  EC50: > 18800 nM
[15]
  Activity: Non-toxic
[16]
  half-life: 1.6 h
[17]
  half-life: 2.5 h
[18]
  selectivity ratio: > 5.4e+06
[19]
  Activity: Non-toxic
[20]
  Ratio CC50/EC50: >187.5
[21]
  AUC at 24 h: 1540 ng·h/mL
[22]
  Tmax: 0.5 h
[23]
  Activity: Non-toxic
[24]
  Activity: Non-toxic
[25]
  EC50: > 300000 nM
[26]
  AUC(0-t) at 24 h: 5410 ng·h/mL
[27]
  Tmax: 2 h
[28]
  AUC(0-t) at 24 h: 1830 ng·h/mL
[29]
  Tmax: 2 h
[30]
  EC50: 1600 nM
[31]
  Tmax: 2 h
[32]
  AUC(0-t) at 24 h: 442 ng·h/mL
[33]
  CC50: 54000 nM
[34]
  EC50: 12 nM
[35]
  Activity: Non-toxic
[36]
  Activity: Non-toxic
[37]
  EC50: 490 nM
[38]
  Activity: Non-toxic
[39]
  Ratio CC50/EC50: 38.4

Reference: ChEMBL document CHEMBL1152819, “Evaluation of hexadecyloxypropyl-9-R-[2-(Phosphonomethoxy)propyl]- adenine, CMX157, as a potential treatment for human immunodeficiency virus type 1 and hepatitis B virus infections” (Antimicrob Agents Chemother, 2007)
